Screening data deposited in PubChem BioAssay by Broad Institute.
Rows were chosen to be rich in hits. Some 5.9% of all compounds tested hit in one or more screens of this group.
KDM4C inh: inhibitors of GASC-1 (KDM4C) histone demethylase, primary screen, biochemical, single concentration HTS; Lysine-specific demethylase 4C (Homo sapiens), Q9H3R0; GST-KDM4C 2-372, H3K9me3 peptide, LANCE TR-FRET; inhibition, % at 12.5 µM; actives 0.15% (n = 96,000);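 active means mean replicate inhibition above about 25%, with at least 55% of replicates also reaching it, limit read from the data, passing the limit was not always enough; inconclusive means only one of those two conditions met; inactive means neither condition met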
Target sequence (Q9H3R0 2-372 limits assumed): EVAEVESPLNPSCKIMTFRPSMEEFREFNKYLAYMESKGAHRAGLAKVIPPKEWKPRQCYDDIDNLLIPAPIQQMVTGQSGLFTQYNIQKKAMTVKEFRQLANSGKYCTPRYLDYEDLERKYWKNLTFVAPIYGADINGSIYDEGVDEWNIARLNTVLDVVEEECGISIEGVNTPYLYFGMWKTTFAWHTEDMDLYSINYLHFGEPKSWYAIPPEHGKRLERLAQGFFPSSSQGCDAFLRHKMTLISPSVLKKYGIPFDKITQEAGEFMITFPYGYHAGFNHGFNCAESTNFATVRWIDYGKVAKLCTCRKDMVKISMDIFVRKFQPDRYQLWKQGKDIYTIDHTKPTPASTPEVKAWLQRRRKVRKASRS
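System: N-terminal GST-fused human GASC-1 (KDM4C) fragment, residues 2-372; amount: enzyme final amount 10 nM; incubation: reaction 30 min RT, detection step 1 h RT; medium: HEPES buffer, pH 7.5, plus ascorbate; technique: LANCE TR-FRET, Eu antibody, ULight-streptavidin, EDTA, ex 340 nm, em 618/671 nm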
Pf Dd2 inh: P. falciparum Dd2 growth inhibitors, primary screen, SYBR Green fluorescence, single dose replicates. 72 h; stronger effect = lower value. activity change, % at 10 µM. actives 2.3% (n = 94,000); in the data active means activity change below about -80%; inconclusive means no clear call, values can overlap the other calls
IDH1 R132H inh: inhibitors of IDH1 R132H reductase, primary screen, biochemical, plate reader, single point; inhibition, % at 10 µM; actives 0.18% (n = 70,000); diaphorase/resazurin fluorescence, 60 min; Isocitrate dehydrogenase [NADP] cytoplasmic (Homo sapiens), O75874; in the data active means inhibition above about 34%; inconclusive means no clear call, values can overlap the other calls; inactive means below about 11%;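 further: 0% = DMSO and 100% = no enzyme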
T cruzi growth-1: T. cruzi intracellular proliferation inhibitors, primary screen, cell-based, beta-gal Tulahuen parasites, NIH3T3 host, luminescence. actives 5.9% (n = 77,000). inhibition, % at 8.34 µM. T. cruzi beta-gal in NIH3T3, GalScreen luminescence, 90 h. AID 624255, 2012;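 active means mean inhibition above about 93%, with at least 55% of replicates each passing it, limit read from the data, passing the limit was not always enough; inconclusive means only one of those two conditions holds; inactive means neither condition holds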
T cruzi growth-2: T. cruzi intracellular proliferation inhibitors, confirmation, cell-based, NIH3T3 host, beta-gal parasite, luminescence, cherry-pick; shares compounds with T cruzi growth-1; T. cruzi beta-gal in NIH3T3, GalScreen luminescence, 90 h; inhibition, % at 8.35 µM; actives 72% (n = 5,600); AID 651739, 2012;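 active means mean replicate inhibition above about 95% and at least 55% of replicates individually reaching it, limit read from the data; inconclusive means only one of the two criteria is met; inactive means neither criterion is met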
T cruzi growth-3: inhibitors of intracellular T. cruzi replication, confirmation, NIH3T3 host cells, beta-gal parasites, cherry-pick, set 2. shares compounds with T cruzi growth-1. T. cruzi beta-gal in NIH3T3, GalScreen luminescence, 90 h. inhibition, % at 2.09 µM. actives 21% (n = 5,600). AID 651740, 2012;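 active means mean inhibition above about 95%, with at least 55% of replicates also reaching it, limit read from the data; inconclusive means meets just one of the two conditions; inactive means meets neither condition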;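 further: plate controls were neutral control median for no effect and positive control median for full effect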
NIH3T3 tox: cytotoxicity in mouse NIH/3T3 fibroblasts, confirmation, cytotoxicity control for T. cruzi proliferation inhibitor project, cell-based, cherry-pick, single point; actives 14% (n = 5,600); cytotoxicity (signal decrease), % at 8.35 µM; NIH/3T3 viability, CellTiter-Glo ATP luminescence, 90 h; AID 651742, 2012; shares compounds with T cruzi growth-1;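 active means mean signal decrease across replicates above about 35% based on untreated-well scatter, with enough replicates individually passing, limit read from the data; inconclusive means no rule stated though some were filed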;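 further: 0% = median of neutral control wells and 100% = median of positive control wells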
NIH3T3 tox 2: NIH/3T3 fibroblast cytotoxicity, confirmation, cytotoxicity control, cell-based, cherry-pick, single point, set 2. shares compounds with T cruzi growth-1. NIH/3T3 viability, CellTiter-Glo ATP luminescence, 90 h. inhibition, % at 24.9 µM. actives 56% (n = 5,600);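 active means mean loss of cell viability signal at or above a set limit, and enough replicates individually reaching it; inconclusive means meets only the mean limit or only the replicate share; inactive means meets neither condition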;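 further: 0% = median of neutral control wells and 100% = median of positive control wells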
Numbers without * were called inactive; u = inconclusive; x = no result shown.

SMILES	KDM4C inh	Pf Dd2 inh	IDH1 R132H inh	T cruzi growth-1	T cruzi growth-2	T cruzi growth-3	NIH3T3 tox	NIH3T3 tox 2
Cc1nn(C)c(C)c1CN1CCN(C(=S)Nc2ccc(S(N)(=O)=O)cc2)CC1	x	x	0.2	x	x	x	x	x
CCCN(C)C[C@@H]1OCCCC[C@@H](C)Oc2ccc(NS(=O)(=O)c3ccc(Cl)cc3)cc2C(=O)N([C@H](C)CO)C[C@@H]1C	-0.5	-60.9	0.4	-1.9	x	x	x	x
Cc1ccc(S(=O)(=O)Nc2ccc3c(c2)C(=O)N([C@H](C)CO)C[C@H](C)[C@@H](CN(C)C(=O)Nc2ccccc2)OCCCC[C@@H](C)O3)cc1	0.5	-18.5	0.4	-97.8	x	x	x	x
C[C@@H]1CCCCO[C@@H](CN(C)C(=O)NC2CCCCC2)[C@H](C)CN([C@H](C)CO)C(=O)c2cc(NC(=O)Nc3ccc4c(c3)OCO4)ccc2O1	1.8	-16.4	x	104.7*	104.7*	74.3	-0.8	-33.0
CO[C@H](CN(C)C(=O)C1CC1)[C@H](C)CN(C(=O)Nc1ccc(C(F)(F)F)cc1)[C@H](C)CO	-2.0	17.3	-0.1	111.4*	34.6	-12.9	0.5	25.1*
COc1ccccc1N(CC(=O)Nc1c(C)cc(C)cc1C)S(C)(=O)=O	x	x	0.6	x	x	x	x	x
OC[C@@H]1[C@@H](c2ccccc2)C2(CN(CCC(F)(F)F)C2)N1Cc1ccccc1	0.1	-79.0	x	x	x	x	x	x
COCC#Cc1ccc2c(c1)O[C@@H](CN(C)Cc1ccccc1)[C@H](C)CN([C@@H](C)CO)S2(=O)=O	-4.0	-70.2	-2.3	101.0*	84.7	64.3	51.6*	99.4*
C[C@@H]1CCCCO[C@H](CN(C)C(=O)c2ccccc2)[C@@H](C)CN([C@@H](C)CO)C(=O)c2cc(NC(=O)Nc3ccc(C(F)(F)F)cc3)ccc2O1	0.3	-91.8*	-1.3	u	107.4*	109.6*	-5.2	-8.5
COc1cccc(OCC(=O)Nc2ccc(OC)c(NC(=O)c3ccco3)c2)c1	x	x	-0.3	x	x	x	x	x
C[C@@H]1CCCCO[C@@H](CN(C)Cc2ccc(C(F)(F)F)cc2)[C@@H](C)CN([C@@H](C)CO)C(=O)c2cc(NC(=O)C3CCCCC3)ccc2O1	-1.5	-26.2	1.6	u	102.4*	59.5	3.0	-20.4
O=S(=O)(Cc1ccccc1)N1CCCCN2[C@H](C1)[C@@H](c1ccc(-c3ccccc3)cc1)[C@@H]2CO	0.0	-18.3	x	114.5*	100.7*	89.3	21.8	96.3*
CN1c2ccc(-c3ccccc3)cc2[C@H]2[C@H](CCN2C(=O)Cc2ccccn2)[C@@H]1CO	2.8	-3.3	x	112.8*	103.0*	59.1	-41.0	-11.1
C/C=C/c1ccc([C@H]2[C@@H](CO)N3CCCCN(C(=O)Nc4ccccc4F)C[C@@H]23)cc1	-1.6	21.1	x	109.6*	98.1*	51.6	-13.5	2.4
Cc1cc(C)c(S(=O)(=O)NCC(=O)Nc2ccc(F)c(Cl)c2)c(C)c1	x	x	-0.9	x	x	x	x	x
O=C(CSc1nc2ccccc2c(=O)[nH]1)Nc1cccc(I)c1	x	x	0.2	x	x	x	x	x
CC(C)CC#Cc1ccc2c(c1)O[C@@H](CN(C)C(=O)c1ccccc1)[C@@H](C)CN([C@@H](C)CO)S2(=O)=O	-6.0	-69.5	-0.2	120.3*	101.8*	88.0	26.6	103.2*
Cc1ccccc1-c1ccc([C@H]2[C@H](CO)N3CCCCN(S(=O)(=O)c4ccc(F)cc4)C[C@@H]23)cc1	3.6	-12.0	x	111.9*	99.7*	109.6*	u	103.8*
O=C(C[C@H]1CC[C@H]2[C@@H](COC[C@@H](O)CN2S(=O)(=O)c2ccccc2)O1)Nc1ccc(-c2ccccc2)cc1	2.5	-13.6	x	88.0	x	x	x	x
C[C@@H]1CCCCO[C@@H](CN(C)C(=O)CCCN(C)C)[C@H](C)CN([C@@H](C)CO)C(=O)c2cc(N(C)C)ccc2O1	2.5	24.3	-0.7	27.5	x	x	x	x
CCOC(=O)c1c(NC(=O)c2ccc(-c3ccccc3[N+](=O)[O-])o2)sc2c1CCCC2	x	x	0.3	x	x	x	x	x
CC(C)C#Cc1ccc([C@H]2[C@@H](C#N)N(C(=O)C3CC3)[C@H]2CO)cc1	0.2	-29.8	x	91.9	x	x	x	x
C[C@@H]1CN([C@H](C)CO)C(=O)c2cc(NC(=O)C3CCCCC3)ccc2O[C@@H](C)CCCCO[C@@H]1CN(C)Cc1ccc(C(F)(F)F)cc1	-2.0	-35.5	x	u	93.1	113.3*	-5.2	-19.7
CCCCc1c(C)nc2ccc(OC)cc2c1SCC(=O)O	x	x	3.5	x	x	x	x	x
C[C@H](CO)N1C[C@H](C)[C@H](CN(C)S(=O)(=O)c2ccccc2)Oc2ncc(C#Cc3ccccc3)cc2C1=O	-1.3	-20.1	0.5	98.4	x	x	x	x
C[C@@H]1CN([C@H](C)CO)C(=O)CCCn2cc(nn2)CO[C@@H]1CN(C)C(=O)Nc1ccc(C(C)(C)C)cc1	-0.3	1.5	2.4	122.3*	101.0*	-47.5	-2.4	5.8
COc1ccc(C#Cc2ccc([C@H]3[C@@H](CO)N4CCCCN(C(=O)Nc5ccccc5)C[C@@H]34)cc2)cc1	-2.9	-31.7	x	124.8*	110.6*	113.6*	12.2	30.5*
COc1ccc(S(=O)(=O)NCCO)cc1-c1nnc2c3ccccc3c(C)nn12	x	x	0.0	x	x	x	x	x
CC(C)c1ccc(NC(=O)CSc2nnc(-c3ccc(Br)cc3)n2C)cc1	x	x	-0.1	x	x	x	x	x
C[C@@H]1CN([C@@H](C)CO)C(=O)c2cc(NC(=O)Nc3ccc4c(c3)OCO4)ccc2O[C@H]1CN(C)Cc1ccc(-c2ccccc2)cc1	-0.6	-27.0	x	95.7*	101.5*	91.4	32.5	81.9*
